Experimental data as given in ChEMBL document CHEMBL1806459, “Discovery of N-(1-ethylpropyl)-[3-methoxy-5-(2-methoxy-4-trifluoromethoxyphenyl)-6-methyl-pyrazin-2-yl]amine 59 (NGD 98-2): an orally active corticotropin releasing factor-1 (CRF-1) receptor antagonist” (J Med Chem, 2011).
Active and inactive are the calls of the source. The calls are words filed in the database; no cut-off is given here.

Assays:
[1] = Inhibition of galanin receptor at 4 uM
Procedure, shortened: (§1)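 Single-concentration screen within a 69-target selectivity panel. The test concentration was 4 μM, a level set by the compound's limited aqueous solubility.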

[2] = Inhibition of AMPA receptor at 4 uM
Procedure, shortened: (§2)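 Selectivity panel of 69 targets, test compound at 4 μM, a level set by aqueous solubility limits; percent inhibition recorded per target.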

[3] = Inhibition of NMDA receptor at 4 uM; procedure, shortened: as §2
[4] = target: Epidermal growth factor receptor (Homo sapiens) (UniProt P00533); assay: Inhibition of EGFR receptor at 4 uM; procedure, shortened: as §2
[5] = target: Interleukin-6 (Homo sapiens) (UniProt P05231); assay: Inhibition of IL-6 at 4 uM; procedure, shortened: as §2
Interleukin-6 (Homo sapiens), sequence (P05231 whole entry): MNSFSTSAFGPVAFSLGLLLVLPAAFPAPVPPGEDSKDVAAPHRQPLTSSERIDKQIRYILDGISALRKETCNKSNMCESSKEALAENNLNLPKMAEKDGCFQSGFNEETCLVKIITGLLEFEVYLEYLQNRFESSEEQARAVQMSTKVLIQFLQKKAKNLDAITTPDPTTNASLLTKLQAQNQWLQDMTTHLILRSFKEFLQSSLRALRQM

[6] = target: Histamine H1 receptor (Homo sapiens) (UniProt P35367); assay: Inhibition of Histamine H1 receptor at 4 uM; procedure, shortened: as §2
Histamine H1 receptor (Homo sapiens), sequence (P35367 whole entry): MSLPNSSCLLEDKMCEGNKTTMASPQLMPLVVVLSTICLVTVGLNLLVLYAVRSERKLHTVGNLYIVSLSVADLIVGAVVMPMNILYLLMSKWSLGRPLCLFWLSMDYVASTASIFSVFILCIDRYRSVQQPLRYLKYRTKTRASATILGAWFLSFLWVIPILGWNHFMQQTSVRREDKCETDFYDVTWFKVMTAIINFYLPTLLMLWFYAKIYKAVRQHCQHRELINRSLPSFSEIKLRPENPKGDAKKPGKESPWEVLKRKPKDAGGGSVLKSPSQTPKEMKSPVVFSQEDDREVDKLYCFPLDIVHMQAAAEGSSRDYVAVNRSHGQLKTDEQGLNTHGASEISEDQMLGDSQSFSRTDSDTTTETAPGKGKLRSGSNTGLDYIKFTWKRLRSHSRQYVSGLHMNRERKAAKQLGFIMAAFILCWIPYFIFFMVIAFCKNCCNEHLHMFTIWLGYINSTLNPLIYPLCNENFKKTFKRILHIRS

[7] = target: Histamine H3 receptor (Homo sapiens) (UniProt Q9Y5N1); assay: Inhibition of Histamine H3 receptor at 4 uM; procedure, shortened: as §2
[8] = target: Insulin receptor (Homo sapiens) (UniProt P06213); assay: Inhibition of Insulin receptor at 4 uM; procedure, shortened: as §2
Insulin receptor (Homo sapiens), sequence (P06213 28-758 limits assumed): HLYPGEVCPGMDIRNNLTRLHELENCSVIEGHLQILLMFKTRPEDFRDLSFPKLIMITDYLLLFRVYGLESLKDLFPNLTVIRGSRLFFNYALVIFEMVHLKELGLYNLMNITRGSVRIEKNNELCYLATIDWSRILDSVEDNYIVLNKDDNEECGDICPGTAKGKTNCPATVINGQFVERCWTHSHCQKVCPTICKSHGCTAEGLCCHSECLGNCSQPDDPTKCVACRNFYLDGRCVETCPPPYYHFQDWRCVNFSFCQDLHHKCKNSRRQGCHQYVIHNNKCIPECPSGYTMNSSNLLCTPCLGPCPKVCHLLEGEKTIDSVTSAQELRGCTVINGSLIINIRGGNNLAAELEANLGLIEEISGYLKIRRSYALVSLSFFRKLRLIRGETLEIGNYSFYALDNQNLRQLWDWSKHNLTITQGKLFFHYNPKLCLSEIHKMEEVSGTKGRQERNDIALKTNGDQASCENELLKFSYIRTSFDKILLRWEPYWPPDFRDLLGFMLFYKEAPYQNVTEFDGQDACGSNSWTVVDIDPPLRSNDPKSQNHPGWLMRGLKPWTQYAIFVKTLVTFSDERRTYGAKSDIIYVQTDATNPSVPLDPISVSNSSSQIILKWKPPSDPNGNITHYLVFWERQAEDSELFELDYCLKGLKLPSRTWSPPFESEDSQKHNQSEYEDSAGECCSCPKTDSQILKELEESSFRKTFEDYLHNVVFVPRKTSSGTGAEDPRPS
Insulin receptor (Homo sapiens), sequence (P06213 763-1382 limits assumed): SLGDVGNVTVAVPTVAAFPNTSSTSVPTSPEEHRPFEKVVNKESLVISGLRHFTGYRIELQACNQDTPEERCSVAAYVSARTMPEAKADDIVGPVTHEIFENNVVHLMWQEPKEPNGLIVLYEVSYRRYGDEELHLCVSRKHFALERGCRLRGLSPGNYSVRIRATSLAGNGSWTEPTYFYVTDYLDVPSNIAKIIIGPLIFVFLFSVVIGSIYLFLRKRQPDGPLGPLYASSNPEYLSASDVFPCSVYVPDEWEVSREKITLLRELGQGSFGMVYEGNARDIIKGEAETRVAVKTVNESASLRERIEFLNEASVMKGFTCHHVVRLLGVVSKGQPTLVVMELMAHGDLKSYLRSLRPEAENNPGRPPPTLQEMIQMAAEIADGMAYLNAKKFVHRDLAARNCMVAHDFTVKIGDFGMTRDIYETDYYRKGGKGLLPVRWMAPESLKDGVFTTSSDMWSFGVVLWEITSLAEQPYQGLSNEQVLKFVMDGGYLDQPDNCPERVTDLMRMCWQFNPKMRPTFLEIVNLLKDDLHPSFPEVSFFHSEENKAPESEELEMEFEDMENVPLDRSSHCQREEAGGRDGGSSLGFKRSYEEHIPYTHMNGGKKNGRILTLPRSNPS

[9] = Inhibition of Choline transporter at 4 uM; procedure, shortened: as §2
[10] = target: Substance-K receptor (Homo sapiens) (UniProt P21452); assay: Inhibition of Neurokinin NK2 receptor at 4 uM; procedure, shortened: as §1
[11] = Inhibition of Neurotensin receptor at 4 uM; procedure, shortened: as §1
[12] = Inhibition of BGTX-insensitive N-neuronal receptor at 4 uM; procedure, shortened: as §2
[13] = target: Oxytocin receptor (Homo sapiens) (UniProt P30559); assay: Inhibition of Oxytocin receptor at 4 uM; procedure, shortened: as §1
Oxytocin receptor (Homo sapiens), sequence (P30559 whole entry): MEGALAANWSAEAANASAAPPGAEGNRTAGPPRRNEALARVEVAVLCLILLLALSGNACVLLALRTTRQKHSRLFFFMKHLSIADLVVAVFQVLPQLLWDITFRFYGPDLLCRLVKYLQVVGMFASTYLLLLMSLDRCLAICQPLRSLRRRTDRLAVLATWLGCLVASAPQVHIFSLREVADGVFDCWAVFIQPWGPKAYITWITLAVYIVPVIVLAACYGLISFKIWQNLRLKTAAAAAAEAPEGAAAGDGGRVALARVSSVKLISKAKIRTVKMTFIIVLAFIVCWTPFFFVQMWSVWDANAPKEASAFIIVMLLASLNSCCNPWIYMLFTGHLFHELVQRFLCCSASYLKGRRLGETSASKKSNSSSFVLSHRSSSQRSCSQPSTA

[14] = target: Platelet-activating factor receptor (Homo sapiens) (UniProt P25105); assay: Inhibition of Platelet activating factor receptor at 4 uM; procedure, shortened: as §1
[15] = target: 5-hydroxytryptamine receptor 5A (Homo sapiens) (UniProt P47898); assay: Inhibition of Serotonin 5HT5A receptor at 4 uM; procedure, shortened: as §1
5-hydroxytryptamine receptor 5A (Homo sapiens), sequence (P47898 whole entry): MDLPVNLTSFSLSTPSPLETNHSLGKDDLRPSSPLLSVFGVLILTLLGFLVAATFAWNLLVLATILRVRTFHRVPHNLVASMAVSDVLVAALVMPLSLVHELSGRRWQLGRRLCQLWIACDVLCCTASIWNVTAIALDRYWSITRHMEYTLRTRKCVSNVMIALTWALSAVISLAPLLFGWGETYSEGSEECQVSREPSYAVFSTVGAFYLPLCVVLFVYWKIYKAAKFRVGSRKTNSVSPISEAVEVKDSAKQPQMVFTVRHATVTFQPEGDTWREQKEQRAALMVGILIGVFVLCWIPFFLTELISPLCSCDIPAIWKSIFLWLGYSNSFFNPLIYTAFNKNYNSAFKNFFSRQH

[16] = target: 5-hydroxytryptamine receptor 6 (Homo sapiens) (UniProt P50406); assay: Inhibition of Serotonin 5HT6 receptor at 4 uM; procedure, shortened: as §1
[17] = target: 5-hydroxytryptamine receptor 7 (Homo sapiens) (UniProt P34969); assay: Inhibition of Serotonin 5HT7 receptor at 4 uM; procedure, shortened: as §1
[18] = Inhibition of Sigma opiate receptor at 4 uM; procedure, shortened: as §1
[19] = target: Somatostatin receptor (Homo sapiens) (UniProt P35346+P30874+P31391+P30872+P32745); assay: Inhibition of somatostatin at 4 uM; procedure, shortened: as §1
[20] = target: Glucocorticoid receptor (Homo sapiens) (UniProt P04150); assay: Inhibition of glucocorticoid receptor at 4 uM; procedure, shortened: as §1
[21] = target: Vasoactive intestinal polypeptide receptor 1 (Homo sapiens) (UniProt P32241); assay: Inhibition of VPAC1 receptor at 4 uM; procedure, shortened: as §1
Vasoactive intestinal polypeptide receptor 1 (Homo sapiens), sequence (P32241 whole entry): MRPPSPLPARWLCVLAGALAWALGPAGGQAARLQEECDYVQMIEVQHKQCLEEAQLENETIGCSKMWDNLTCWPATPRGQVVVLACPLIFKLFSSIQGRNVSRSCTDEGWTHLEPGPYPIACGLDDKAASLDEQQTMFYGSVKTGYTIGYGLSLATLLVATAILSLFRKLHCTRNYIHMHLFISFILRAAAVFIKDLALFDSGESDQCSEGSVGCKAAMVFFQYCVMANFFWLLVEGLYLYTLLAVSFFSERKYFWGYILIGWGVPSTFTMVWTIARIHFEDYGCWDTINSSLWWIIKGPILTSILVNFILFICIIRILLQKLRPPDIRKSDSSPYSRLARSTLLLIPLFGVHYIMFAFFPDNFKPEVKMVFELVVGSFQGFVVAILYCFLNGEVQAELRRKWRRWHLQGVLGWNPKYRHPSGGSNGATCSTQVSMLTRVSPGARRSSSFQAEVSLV

[22] = Inhibition of L-type calcium channel at 4 uM; procedure, shortened: as §2
[23] = species: Rattus norvegicus; assay: Metabolic stability in rat assessed as oxidation of isopentyl group; type: ADME, organism-based; details: in vivo
[24] = species: Rattus norvegicus; assay: Metabolic stability in rat assessed as […] of isopentyl group; type: ADME, organism-based; details: in vivo
[25] = species: Rattus norvegicus; assay: Metabolic stability in rat assessed as demethylation of one or both methoxy group; type: ADME, organism-based; details: in vivo
[26] = Inhibition of phosphodiesterase 2 at 4 uM; procedure, shortened: as §1
[27] = Inhibition of phosphodiesterase 3 at 4 uM; procedure, shortened: as §1
[28] = Inhibition of phosphodiesterase 4 at 4 uM; procedure, shortened: as §1
[29] = Inhibition of phosphodiesterase 5 at 4 uM; procedure, shortened: as §1
[30] = target: hERG (KCNH2) (Homo sapiens, UniProt Q12809); assay: Inhibition of human ERG expressed in african green monkey COS7 cells at 3 uM by electrophysiological assay; type: cell-based; details: COS-7 cells (African green monkey) expressing human ERG
[31] = system: Rattus norvegicus; assay: Antihyperlocomotion activity in Wistar rat assessed as decrease in CRF-induced hyperlocomotion at 10 mg/kg, po administered 3 hrs before CRF challenge measured after 1 hr; type: functional, organism-based; parameters: dose 10 mg/kg
Procedure, shortened: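 Rats received 0.3 μg CRF intracerebroventricularly, with oral pretreatment 3 h before in vehicle TPGS. Readout was movement time (locomotor activity), compared against TPGS/CRF controls.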

[32] = system: Rattus norvegicus; assay: Decrease in restrained-stress induced […] release in plasma of Sprague-Dawley rat at 10 mg/kg, po pretreated with compound for 3 hrs by radioimmunoassay; type: functional, organism-based; parameters: dose 10 mg/kg
Procedure, shortened: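 Rats orally pretreated, then restrained for 10 min to induce stress. Plasma ACTH measured and compared with vehicle/no-stress and vehicle/stress groups.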

[33] = Plasma protein binding in human; type: ADME, cell-free; details: read-out: PPB (converted)
Procedure, shortened: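 Binding to human plasma protein measured as percent bound.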

[34] = target: Alpha-1A adrenergic receptor (Homo sapiens) (UniProt P35348); assay: Inhibition of adrenergic alpha 1 receptor at 4 uM; procedure, shortened: as §1
[35] = target: Beta-1 adrenergic receptor (Homo sapiens) (UniProt P08588); assay: Inhibition of adrenergic beta 1 receptor at 4 uM; procedure, shortened: as §1
[36] = target: Beta-2 adrenergic receptor (Homo sapiens) (UniProt P07550); assay: Inhibition of adrenergic beta 2 receptor at 4 uM; procedure, shortened: as §1
[37] = target: Type-2 angiotensin II receptor (Homo sapiens) (UniProt P50052); assay: Inhibition of angiotensin AT2 receptor at 4 uM; procedure, shortened: as §1
Type-2 angiotensin II receptor (Homo sapiens), sequence (P50052 whole entry): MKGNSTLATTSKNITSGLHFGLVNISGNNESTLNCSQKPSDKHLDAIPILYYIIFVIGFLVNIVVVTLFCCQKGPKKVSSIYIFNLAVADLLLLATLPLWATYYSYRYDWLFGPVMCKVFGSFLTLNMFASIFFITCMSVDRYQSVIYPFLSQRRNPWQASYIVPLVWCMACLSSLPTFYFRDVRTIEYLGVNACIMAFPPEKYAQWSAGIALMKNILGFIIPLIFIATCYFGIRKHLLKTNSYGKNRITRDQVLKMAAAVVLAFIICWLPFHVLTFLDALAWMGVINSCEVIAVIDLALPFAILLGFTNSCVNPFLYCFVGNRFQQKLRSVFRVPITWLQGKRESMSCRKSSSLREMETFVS

[38] = target: Cannabinoid receptor 2 (Homo sapiens) (UniProt P34972); assay: Inhibition of cannabinoid CB2 receptor at 4 uM; procedure, shortened: as §1
[39] = target: Cholecystokinin receptor type A (Homo sapiens) (UniProt P32238); assay: Inhibition of cholecystokinin CCKA receptor at 4 uM; procedure, shortened: as §1
[40] = target: Gastrin/cholecystokinin type B receptor (Homo sapiens) (UniProt P32239); assay: Inhibition of cholecystokinin CCKB receptor at 4 uM; procedure, shortened: as §1
Gastrin/cholecystokinin type B receptor (Homo sapiens), sequence (P32239 whole entry): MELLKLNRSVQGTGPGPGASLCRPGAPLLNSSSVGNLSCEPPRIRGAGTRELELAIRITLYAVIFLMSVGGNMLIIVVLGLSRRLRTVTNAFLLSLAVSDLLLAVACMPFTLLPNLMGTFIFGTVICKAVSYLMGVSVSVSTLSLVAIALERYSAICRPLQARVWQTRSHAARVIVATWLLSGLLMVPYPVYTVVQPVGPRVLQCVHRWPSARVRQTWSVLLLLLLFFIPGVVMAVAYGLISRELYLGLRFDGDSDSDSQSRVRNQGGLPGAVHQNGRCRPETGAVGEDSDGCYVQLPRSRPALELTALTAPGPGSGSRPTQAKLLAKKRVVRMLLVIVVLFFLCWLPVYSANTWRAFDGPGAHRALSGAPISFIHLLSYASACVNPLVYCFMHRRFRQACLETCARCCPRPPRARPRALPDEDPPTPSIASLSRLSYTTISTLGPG

[41] = target: D(1A) dopamine receptor (Homo sapiens) (UniProt P21728); assay: Inhibition of dopamine D1 receptor at 4 uM; procedure, shortened: as §1
D(1A) dopamine receptor (Homo sapiens), sequence (P21728 whole entry): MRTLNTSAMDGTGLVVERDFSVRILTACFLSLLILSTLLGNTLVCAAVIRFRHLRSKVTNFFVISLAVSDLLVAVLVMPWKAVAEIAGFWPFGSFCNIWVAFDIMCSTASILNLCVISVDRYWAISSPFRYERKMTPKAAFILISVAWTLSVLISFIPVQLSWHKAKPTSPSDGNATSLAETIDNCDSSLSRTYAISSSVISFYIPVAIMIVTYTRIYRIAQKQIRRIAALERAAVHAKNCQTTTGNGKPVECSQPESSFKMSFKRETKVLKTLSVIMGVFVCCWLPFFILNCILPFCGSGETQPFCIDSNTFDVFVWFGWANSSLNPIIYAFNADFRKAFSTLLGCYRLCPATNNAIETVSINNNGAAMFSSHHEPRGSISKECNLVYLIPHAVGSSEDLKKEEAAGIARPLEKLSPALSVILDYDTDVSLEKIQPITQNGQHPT

[42] = target: D(3) dopamine receptor (Homo sapiens) (UniProt P35462); assay: Inhibition of dopamine D3 receptor at 4 uM; procedure, shortened: as §1
D(3) dopamine receptor (Homo sapiens), sequence (P35462 whole entry): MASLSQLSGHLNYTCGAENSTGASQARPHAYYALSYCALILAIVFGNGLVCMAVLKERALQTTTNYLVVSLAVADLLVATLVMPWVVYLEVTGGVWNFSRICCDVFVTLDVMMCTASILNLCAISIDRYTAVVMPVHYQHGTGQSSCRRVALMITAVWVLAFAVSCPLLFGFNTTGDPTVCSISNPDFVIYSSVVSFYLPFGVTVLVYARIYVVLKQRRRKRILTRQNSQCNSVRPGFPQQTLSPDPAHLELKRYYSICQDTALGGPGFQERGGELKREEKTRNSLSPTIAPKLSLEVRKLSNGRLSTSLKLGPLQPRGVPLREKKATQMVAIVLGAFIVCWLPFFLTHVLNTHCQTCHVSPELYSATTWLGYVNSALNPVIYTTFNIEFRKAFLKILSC

[43] = target: Endothelin receptor type B (Homo sapiens) (UniProt P24530); assay: Inhibition of endothelin ETB at 4 uM; procedure, shortened: as §1
[44] = Inhibition of GABA-A at 4 uM; procedure, shortened: as §2
[45] = Inhibition of GABA-B at 4 uM; procedure, shortened: as §2
[46] = Cmax in rat at 10 mg/kg, po; type: ADME, organism-based; parameters: dose 10 mg/kg, route oral; details: in vivo
[47] = Half life in rat at 1 mg/kg, iv; type: ADME, organism-based; parameters: dose 1 mg/kg, route intravenous; details: in vivo
Procedure, shortened: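 Rat PK, intravenous arm of a paired iv/po study. Dosed in 2% Vitamin E TPGS (tocopheryl polyethylene glycol 1000 succinate). Parameters derived from plasma: Cmax, AUC0–24 h, terminal T1/2.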

[48] = Half life in rat at 10 mg/kg, po; type: ADME, organism-based; parameters: dose 10 mg/kg, route oral; details: in vivo
[49] = Clearance in rat at 10 mg/kg, po; type: ADME, organism-based; parameters: dose 10 mg/kg, route oral; details: in vivo
[50] = system: Rattus norvegicus; assay: Volume of distribution at steady state in rat at 10 mg/kg, po; type: ADME, organism-based; parameters: dose 10 mg/kg, route oral; details: in vivo
Procedure, shortened: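 Rat pharmacokinetics: compounds given iv (1 or 3 mg/kg) and po (5 or 10 mg/kg) in 2% Vitamin E TPGS (tocopheryl polyethylene glycol 1000 succinate). Plasma sampled over 24 h for Cmax, Tmax, AUC0–24 h, T1/2, clearance, Vss and oral bioavailability. Brain to plasma ratio also measured.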

- inhibition [1]: > 16%
- inhibition [2]: > 16%
- inhibition [3]: > 16%
- inhibition [4]: > 16%
- inhibition [5]: > 16%
- inhibition [6]: > 16%
- inhibition [7]: > 16%
- inhibition [8]: > 16%
- inhibition [9]: > 16%
- inhibition [10]: > 16%
- inhibition [11]: > 16%
- inhibition [12]: > 16%
- inhibition [13]: > 16%
- inhibition [14]: > 16%
- inhibition [15]: > 16%
- inhibition [16]: > 16%
- inhibition [17]: > 16%
- inhibition [18]: > 16%
- inhibition [19]: > 16%
- inhibition [20]: > 16%
- inhibition [21]: > 16%
- inhibition [22]: > 16%
- Stability [23]: Unstable
- Stability [24]: Unstable
- Stability [25]: Unstable
- inhibition [26]: > 16%
- inhibition [27]: > 16%
- inhibition [28]: > 16%
- inhibition [29]: > 16%
- fraction unbound [33]: 0.008
- inhibition [34]: > 16%
- inhibition [35]: > 16%
- inhibition [36]: > 16%
- inhibition [37]: > 16%
- inhibition [38]: > 16%
- inhibition [39]: > 16%
- inhibition [40]: > 16%
- inhibition [41]: > 16%
- inhibition [42]: > 16%
- inhibition [43]: > 16%
- inhibition [44]: > 16%
- inhibition [45]: > 16%
- Cmax [46]: 456 ng/mL
- half-life [47]: 8.4 h
- half-life [48]: 8.4 h
- CL/F [49]: 12 mL/min/kg
- Vdss [50]: 7.8 L/kg
Compound: CCC(CC)Nc1nc(C)c(-c2ccc(OC(F)(F)F)cc2OC)nc1OC
- inhibition at 3 µM [30]: 17%
- Activity [31]: Active
- Activity [32]: Active
